Experimental findings from ChEMBL document CHEMBL3616378 (J Med Chem, 2015) are described below.

T2 sequence (Q14832 whole entry): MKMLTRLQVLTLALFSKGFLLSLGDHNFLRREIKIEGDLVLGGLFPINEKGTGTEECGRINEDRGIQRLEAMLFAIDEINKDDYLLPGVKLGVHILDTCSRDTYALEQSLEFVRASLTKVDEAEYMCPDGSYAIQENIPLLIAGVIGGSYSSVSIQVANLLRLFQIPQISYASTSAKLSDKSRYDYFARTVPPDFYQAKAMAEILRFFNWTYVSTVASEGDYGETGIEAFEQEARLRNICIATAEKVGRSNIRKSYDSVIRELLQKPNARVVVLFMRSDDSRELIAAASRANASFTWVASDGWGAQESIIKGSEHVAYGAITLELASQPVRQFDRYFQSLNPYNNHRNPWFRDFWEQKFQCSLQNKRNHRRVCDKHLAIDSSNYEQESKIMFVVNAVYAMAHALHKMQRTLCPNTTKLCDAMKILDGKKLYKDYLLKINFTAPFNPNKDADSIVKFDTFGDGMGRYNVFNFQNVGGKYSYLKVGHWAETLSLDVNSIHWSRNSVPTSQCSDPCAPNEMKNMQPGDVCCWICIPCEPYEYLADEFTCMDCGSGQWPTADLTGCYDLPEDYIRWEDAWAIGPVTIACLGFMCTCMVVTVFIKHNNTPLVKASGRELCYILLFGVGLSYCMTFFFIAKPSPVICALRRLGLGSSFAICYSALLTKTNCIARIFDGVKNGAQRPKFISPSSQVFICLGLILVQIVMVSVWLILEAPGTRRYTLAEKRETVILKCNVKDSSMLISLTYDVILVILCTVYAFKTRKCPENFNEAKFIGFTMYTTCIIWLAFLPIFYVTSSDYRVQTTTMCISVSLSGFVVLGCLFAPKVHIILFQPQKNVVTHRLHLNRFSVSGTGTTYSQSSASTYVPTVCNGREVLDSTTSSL
Metabotropic glutamate receptor 3 (Homo sapiens, UniProt Q14832, D279E), sequence (Q14832 23-879 D279E limits assumed): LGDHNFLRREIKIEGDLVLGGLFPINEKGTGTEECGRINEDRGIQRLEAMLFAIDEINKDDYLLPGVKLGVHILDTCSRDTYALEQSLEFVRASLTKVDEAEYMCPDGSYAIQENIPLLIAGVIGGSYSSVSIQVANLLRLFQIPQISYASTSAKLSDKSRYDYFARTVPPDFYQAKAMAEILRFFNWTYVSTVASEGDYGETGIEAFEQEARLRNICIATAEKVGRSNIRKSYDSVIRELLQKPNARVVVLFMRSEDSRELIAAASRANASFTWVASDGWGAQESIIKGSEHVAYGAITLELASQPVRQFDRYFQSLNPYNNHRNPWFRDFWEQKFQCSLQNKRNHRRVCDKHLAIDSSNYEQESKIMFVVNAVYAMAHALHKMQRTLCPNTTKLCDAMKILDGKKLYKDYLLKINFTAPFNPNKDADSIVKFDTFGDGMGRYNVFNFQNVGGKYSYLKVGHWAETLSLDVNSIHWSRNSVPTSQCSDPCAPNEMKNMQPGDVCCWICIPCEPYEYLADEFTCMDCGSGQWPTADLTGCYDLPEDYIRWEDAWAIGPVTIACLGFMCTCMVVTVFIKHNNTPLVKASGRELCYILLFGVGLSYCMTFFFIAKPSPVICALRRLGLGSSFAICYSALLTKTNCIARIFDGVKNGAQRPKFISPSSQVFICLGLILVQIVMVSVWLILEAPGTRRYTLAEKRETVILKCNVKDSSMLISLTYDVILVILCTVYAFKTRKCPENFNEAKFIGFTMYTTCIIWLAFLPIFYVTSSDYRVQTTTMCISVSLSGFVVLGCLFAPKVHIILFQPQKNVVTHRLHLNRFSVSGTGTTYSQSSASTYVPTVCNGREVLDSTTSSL
Metabotropic glutamate receptor 3 (Homo sapiens, UniProt Q14832, Q306L), sequence (Q14832 23-879 Q306L limits assumed): as the sequence (Q14832 23-879 D279E limits assumed) above, with E257D, Q284L counted along it

In one assay the target is T1, Metabotropic glutamate receptor 2 (Homo sapiens, UniProt Q14416). In words: Antagonist activity at human recombinant mGlu2 receptor expressed in AV12 cells assessed as inhibition of glutamate-stimulated Ca2+ mobilization after 1 hr by FLIPR assay. It counts as functional, cell-based. The method in brief: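 AV12 cells stably co-expressing rat EAAT1, Gα15 and human mGlu2 (Bmax 1.35 pmol/mg), plated 85K/well 24 h ahead in medium with 250 µM L-glutamine. Compounds were dissolved from 10 mM stocks in 0.1N NaOH and run as 10-point 3-fold series. Fluo-3 AM Ca2+ transients were read by FLIPR. Read-out was % inhibition of the EC90 glutamate response, with relative IC50 from a four-parameter logistic fit.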
T1 sequence (Q14416 whole entry): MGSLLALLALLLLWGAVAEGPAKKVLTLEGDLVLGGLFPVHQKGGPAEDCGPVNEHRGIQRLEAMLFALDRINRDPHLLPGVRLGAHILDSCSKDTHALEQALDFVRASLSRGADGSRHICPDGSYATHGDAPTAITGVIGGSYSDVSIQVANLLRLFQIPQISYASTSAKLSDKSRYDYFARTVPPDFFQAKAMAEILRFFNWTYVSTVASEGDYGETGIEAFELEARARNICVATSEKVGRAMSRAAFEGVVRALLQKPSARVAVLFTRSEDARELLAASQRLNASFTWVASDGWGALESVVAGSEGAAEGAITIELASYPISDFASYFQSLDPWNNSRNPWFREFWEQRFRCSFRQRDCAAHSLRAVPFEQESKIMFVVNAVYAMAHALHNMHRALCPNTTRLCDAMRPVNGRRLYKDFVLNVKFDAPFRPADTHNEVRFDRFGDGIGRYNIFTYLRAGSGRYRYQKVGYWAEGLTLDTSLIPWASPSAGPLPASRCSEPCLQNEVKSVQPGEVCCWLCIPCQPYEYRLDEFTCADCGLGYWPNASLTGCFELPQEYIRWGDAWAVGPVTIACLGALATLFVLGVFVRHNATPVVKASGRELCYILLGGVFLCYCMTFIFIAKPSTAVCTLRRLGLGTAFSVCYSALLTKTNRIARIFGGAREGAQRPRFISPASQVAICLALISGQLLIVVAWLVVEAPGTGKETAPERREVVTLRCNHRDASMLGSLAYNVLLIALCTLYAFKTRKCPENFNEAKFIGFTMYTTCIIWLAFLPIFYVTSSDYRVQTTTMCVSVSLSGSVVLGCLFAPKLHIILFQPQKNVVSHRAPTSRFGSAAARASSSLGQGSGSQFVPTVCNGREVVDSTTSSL
A general note: Calcium assays in cells follow changes in intracellular calcium, usually with a dye or a luminescent sensor.
`N[C@@]1(C(=O)O)C[C@@H](Sc2ccccc2)[C@H]2[C@H](C(=O)O)[C@H]21`: the IC50 (in general, the concentration at which inhibition is half-maximal) is above 12500 nM.

For `N[C@@]1(C(=O)O)C[C@H](Sc2ccccc2)[C@H]2[C@H](C(=O)O)[C@H]21`, the IC50 was above 12500 nM.

Another assay has as its target T2, Metabotropic glutamate receptor 3 (Homo sapiens, UniProt Q14832). In words: Antagonist activity at human recombinant mGlu3 receptor expressed in AV12 cells assessed as reversal of DCG-4-inhibited, forskolin-stimulated cAMP production after 1 hr by fluorescence assay. It counts as functional, cell-based. A general note: cAMP levels reflect the balance of adenylyl cyclase and phosphodiesterase activity.
For the molecule `N[C@@]1(C(=O)O)C[C@@H](Sc2ccccc2)[C@H]2[C@H](C(=O)O)[C@H]21`, the concentration for half-maximal inhibition (IC50) came to 1070 nM.

With `N[C@@]1(C(=O)O)C[C@@H](Sc2nnc(C(F)(F)F)[nH]2)[C@H]2[C@H](C(=O)O)[C@H]21`, the IC50 was determined as 528 nM.

Consider `N[C@@]1(C(=O)O)C[C@@H](Sc2nnc(C(F)F)[nH]2)[C@H]2[C@H](C(=O)O)[C@H]21`, for which the IC50 came to 459 nM.

As for `CC(C)c1nnc(S[C@@H]2C[C@@](N)(C(=O)O)[C@@H]3[C@@H](C(=O)O)[C@@H]32)[nH]1`, the IC50 came to 859 nM.

`N[C@@]1(C(=O)O)C[C@@H](Sc2c[nH]nn2)[C@H]2[C@H](C(=O)O)[C@H]21`: the IC50 is 2380 nM.

`N[C@@]1(C(=O)O)C[C@H](Sc2nnc[nH]2)[C@H]2[C@H](C(=O)O)[C@H]21`: the half-inhibitory concentration (IC50) worked out at 4260 nM.

In another assay the target is T2, Metabotropic glutamate receptor 3. In words: Agonist activity at wild type human recombinant mGlu3 receptor expressed in AV12 cells assessed as stimulation of Ca2+ mobilization after 1 hr by FLIPR assay. It counts as functional, cell-based.
For `N[C@@H](CCC(=O)O)C(=O)O` [GLUTAMIC ACID], the concentration for a half-maximal effect (EC50) (as a rule, the concentration needed to bring the measured effect to its halfway point) came out at 1000 nM.

The next assay addresses Metabotropic glutamate receptor 3 (Homo sapiens, UniProt Q14832, Q306L). The assay is described as follows: Agonist activity at human recombinant mGlu3 receptor Q306L mutant expressed in AV12 cells assessed as stimulation of Ca2+ mobilization after 1 hr by FLIPR assay. It counts as functional, cell-based.
On to `N[C@@H](CCC(=O)O)C(=O)O` [GLUTAMIC ACID], for which the EC50 was 1480 nM.

A further assay deals with T1, Metabotropic glutamate receptor 2. In words: Agonist activity at human recombinant mGlu2 receptor expressed in AV12 cells assessed as inhibition of forskolin-stimulated cAMP production after 20 min by fluorescence assay.
As for `N[C@@]1(C(=O)O)C[C@@H](Sc2nnc(C(F)F)[nH]2)[C@H]2[C@H](C(=O)O)[C@H]21`, the EC50 was found to be 11.8 nM.

With `CC(C)c1nnc(S[C@@H]2C[C@@](N)(C(=O)O)[C@@H]3[C@@H](C(=O)O)[C@@H]32)[nH]1`, the EC50 was determined as 16.5 nM.

On to `N[C@@]1(C(=O)O)C[C@@H](Sc2c[nH]nn2)[C@H]2[C@H](C(=O)O)[C@H]21`, for which the concentration for a half-maximal effect (EC50) is 12.4 nM.

Take `N[C@@]1(C(=O)O)C[C@H](Sc2nnc[nH]2)[C@H]2[C@H](C(=O)O)[C@H]21`: the concentration giving a half-maximal response (EC50) came out at 11.2 nM.

For the next assay, the target named is T2, Metabotropic glutamate receptor 3. In words: Agonist activity at human recombinant mGlu3 receptor expressed in AV12 cells assessed as stimulation of Ca2+ mobilization after 1.5 hrs by FLIPR assay. It counts as functional, cell-based.
On to `N[C@@]1(C(=O)O)C[C@@H](Sc2ccccc2)[C@H]2[C@H](C(=O)O)[C@H]21`, for which the EC50 is above 25000 nM.

For `N[C@@]1(C(=O)O)C[C@H](Sc2ccccc2)[C@H]2[C@H](C(=O)O)[C@H]21`, the EC50 is above 5000 nM.

In the case of `N[C@@]1(C(=O)O)C[C@@H](Sc2nnc(C(F)(F)F)[nH]2)[C@H]2[C@H](C(=O)O)[C@H]21`, the concentration giving a half-maximal response (EC50) was found to be 82 nM.

With `N[C@@]1(C(=O)O)C[C@@H](Sc2nnc(C(F)F)[nH]2)[C@H]2[C@H](C(=O)O)[C@H]21`, the EC50 was above 25000 nM.

`CC(C)c1nnc(S[C@@H]2C[C@@](N)(C(=O)O)[C@@H]3[C@@H](C(=O)O)[C@@H]32)[nH]1`: the EC50 was above 25000 nM.

On to `N[C@@]1(C(=O)O)C[C@@H](Sc2c[nH]nn2)[C@H]2[C@H](C(=O)O)[C@H]21`, for which the EC50 is above 25000 nM.

For `N[C@@]1(C(=O)O)C[C@H](Sc2nnc[nH]2)[C@H]2[C@H](C(=O)O)[C@H]21`, the EC50 is above 25000 nM.

The next assay has as its target Metabotropic glutamate receptor 3 (Homo sapiens, UniProt Q14832, D279E). The assay is described as follows: Agonist activity at human recombinant mGlu3 receptor D279E mutant expressed in AV12 cells assessed as stimulation of Ca2+ mobilization after 1 hr by FLIPR assay. It counts as functional, cell-based.
Regarding `N[C@@H](CCC(=O)O)C(=O)O` [GLUTAMIC ACID], the EC50 was 4180 nM.

For another assay, the target named is T1, Metabotropic glutamate receptor 2. In words: Agonist activity at human recombinant mGlu2 receptor expressed in AV12 cells assessed as stimulation of Ca2+ mobilization after 1 hr by FLIPR assay. It counts as functional, cell-based.
Regarding `N[C@@]1(C(=O)O)C[C@@H](Sc2ccccc2)[C@H]2[C@H](C(=O)O)[C@H]21`, the EC50 is above 12500 nM.

Consider `N[C@@]1(C(=O)O)C[C@H](Sc2ccccc2)[C@H]2[C@H](C(=O)O)[C@H]21`, for which the EC50 is above 25000 nM.

Take `N[C@@]1(C(=O)O)C[C@@H](Sc2nnc(C(F)F)[nH]2)[C@H]2[C@H](C(=O)O)[C@H]21`: the EC50 was 53.6 nM.

Turning to `CC(C)c1nnc(S[C@@H]2C[C@@](N)(C(=O)O)[C@@H]3[C@@H](C(=O)O)[C@@H]32)[nH]1`, the EC50 was 87.8 nM.

The next assay has the same target. In words: Displacement of [3H]-459477 from human recombinant mGlu2 receptor expressed in AV12 cells after 90 mins by liquid scintillation counting. It counts as cell-based. A general note: Displacement assays read how much labelled ligand stays bound in the presence of the test substance.
As for `N[C@@]1(C(=O)O)C[C@@H](Sc2ccccc2)[C@H]2[C@H](C(=O)O)[C@H]21`, the Ki – broadly, the dissociation constant of the complex between target and ligand, obtained from inhibition or displacement – was determined as 420 nM.

On to `N[C@@]1(C(=O)O)C[C@H](Sc2ccccc2)[C@H]2[C@H](C(=O)O)[C@H]21`, for which the inhibition constant (Ki) amounted to 1230 nM.

For the molecule `N[C@@]1(C(=O)O)C[C@@H](Sc2nnc(C(F)F)[nH]2)[C@H]2[C@H](C(=O)O)[C@H]21`, the inhibition constant Ki amounted to 95.8 nM.

Regarding `CC(C)c1nnc(S[C@@H]2C[C@@](N)(C(=O)O)[C@@H]3[C@@H](C(=O)O)[C@@H]32)[nH]1`, the Ki was found to be 266 nM.

`N[C@@]1(C(=O)O)C[C@@H](Sc2c[nH]nn2)[C@H]2[C@H](C(=O)O)[C@H]21`: the inhibition constant (Ki) was determined as 142 nM.

With `N[C@@]1(C(=O)O)C[C@H](Sc2nnc[nH]2)[C@H]2[C@H](C(=O)O)[C@H]21`, the Ki was 60.4 nM.

In the next assay the target is T2, Metabotropic glutamate receptor 3. The assay is described as follows: Displacement of [3H]-459477 from human recombinant mGlu3 receptor expressed in AV12 cells after 90 mins by liquid scintillation counting. It counts as cell-based.
With `N[C@@]1(C(=O)O)C[C@@H](Sc2ccccc2)[C@H]2[C@H](C(=O)O)[C@H]21`, the inhibition constant (Ki) came out at 138 nM.

As for `N[C@@]1(C(=O)O)C[C@H](Sc2ccccc2)[C@H]2[C@H](C(=O)O)[C@H]21`, the Ki stood at 272 nM.

With `N[C@@]1(C(=O)O)C[C@@H](Sc2nnc(C(F)(F)F)[nH]2)[C@H]2[C@H](C(=O)O)[C@H]21`, the inhibition constant (Ki) is 56.7 nM.

With `N[C@@]1(C(=O)O)C[C@@H](Sc2nnc(C(F)F)[nH]2)[C@H]2[C@H](C(=O)O)[C@H]21`, the inhibitory constant (Ki) is 63.2 nM.

As to `CC(C)c1nnc(S[C@@H]2C[C@@](N)(C(=O)O)[C@@H]3[C@@H](C(=O)O)[C@@H]32)[nH]1`, the inhibitory constant (Ki) worked out at 157 nM.

As for `N[C@@]1(C(=O)O)C[C@@H](Sc2c[nH]nn2)[C@H]2[C@H](C(=O)O)[C@H]21`, the Ki was determined as 259 nM.

On to `N[C@@]1(C(=O)O)C[C@H](Sc2nnc[nH]2)[C@H]2[C@H](C(=O)O)[C@H]21`, for which the inhibition constant (Ki) amounted to 126 nM.

For another assay the target is unchanged. In words: Agonist activity at human recombinant mGlu3 receptor expressed in AV12 cells assessed as inhibition of forskolin-stimulated cAMP production after 1 hr by fluorescence assay. It counts as functional, cell-based.
As to `N[C@@]1(C(=O)O)C[C@@H](Sc2ccccc2)[C@H]2[C@H](C(=O)O)[C@H]21`, the concentration for a half-maximal effect (EC50) was above 25000 nM.

For the molecule `N[C@@]1(C(=O)O)C[C@H](Sc2ccccc2)[C@H]2[C@H](C(=O)O)[C@H]21`, the 50% effective concentration (EC50) is above 25000 nM.

In the case of `N[C@@]1(C(=O)O)C[C@@H](Sc2nnc(C(F)(F)F)[nH]2)[C@H]2[C@H](C(=O)O)[C@H]21`, the 50% effective concentration (EC50) stood at 79.5 nM.

As for `N[C@@]1(C(=O)O)C[C@@H](Sc2nnc(C(F)F)[nH]2)[C@H]2[C@H](C(=O)O)[C@H]21`, the concentration giving a half-maximal response (EC50) stood at 77.7 nM.

On to `CC(C)c1nnc(S[C@@H]2C[C@@](N)(C(=O)O)[C@@H]3[C@@H](C(=O)O)[C@@H]32)[nH]1`, for which the concentration giving a half-maximal response (EC50) came to 281 nM.

Regarding `N[C@@]1(C(=O)O)C[C@@H](Sc2c[nH]nn2)[C@H]2[C@H](C(=O)O)[C@H]21`, the EC50 worked out at 235 nM.

Consider `N[C@@]1(C(=O)O)C[C@H](Sc2nnc[nH]2)[C@H]2[C@H](C(=O)O)[C@H]21`, for which the concentration giving a half-maximal response (EC50) is 227 nM.

The target is the same in a further assay. The assay is described as follows: Antagonist activity at human recombinant mGlu3 receptor expressed in AV12 cells assessed as inhibition of glutamate-stimulated Ca2+ mobilization after 1.5 hrs by FLIPR assay. It counts as functional, cell-based.
Turning to `N[C@@]1(C(=O)O)C[C@@H](Sc2ccccc2)[C@H]2[C@H](C(=O)O)[C@H]21`, the IC50 was 7690 nM.

As to `N[C@@]1(C(=O)O)C[C@H](Sc2ccccc2)[C@H]2[C@H](C(=O)O)[C@H]21`, the 50% inhibitory concentration (IC50) turned out to be 6710 nM.

With `N[C@@]1(C(=O)O)C[C@@H](Sc2nnc(C(F)F)[nH]2)[C@H]2[C@H](C(=O)O)[C@H]21`, the IC50 stood at 154 nM.

With `CC(C)c1nnc(S[C@@H]2C[C@@](N)(C(=O)O)[C@@H]3[C@@H](C(=O)O)[C@@H]32)[nH]1`, the concentration for half-maximal inhibition (IC50) was above 12500 nM.

On to `N[C@@]1(C(=O)O)C[C@@H](Sc2c[nH]nn2)[C@H]2[C@H](C(=O)O)[C@H]21`, for which the concentration for half-maximal inhibition (IC50) was 5510 nM.

`N[C@@]1(C(=O)O)C[C@H](Sc2nnc[nH]2)[C@H]2[C@H](C(=O)O)[C@H]21`: the concentration for half-maximal inhibition (IC50) came to 3100 nM.

The target in the next assay is T1, Metabotropic glutamate receptor 2. The assay is described as follows: Antagonist activity at human recombinant mGlu2 receptor expressed in AV12 cells assessed as reversal of DCG-4-inhibited, forskolin-stimulated cAMP production after 1 hr by fluorescence assay. It counts as functional, cell-based.
As to `N[C@@]1(C(=O)O)C[C@H](Sc2ccccc2)[C@H]2[C@H](C(=O)O)[C@H]21`, the half-maximal inhibitory concentration (IC50) came out at 15300 nM.

For another assay, the target named is Metabotropic glutamate receptor 3 (Homo sapiens, UniProt Q14832, D279E/Q306L). The assay is described as follows: Agonist activity at human recombinant mGlu3 receptor D279E and Q306L mutant expressed in AV12 cells assessed as stimulation of Ca2+ mobilization after 1 hr by FLIPR assay. It counts as functional, cell-based.
Metabotropic glutamate receptor 3 (Homo sapiens, UniProt Q14832, D279E/Q306L), sequence (Q14832 23-879 D279E/Q306L limits assumed): as the sequence (Q14832 23-879 D279E limits assumed) above, with Q284L counted along it
Turning to `N[C@@H](CCC(=O)O)C(=O)O` [GLUTAMIC ACID], the 50% effective concentration (EC50) is 5120 nM.
